These results are taken from the array DNA melting data of Ke et al. (doi:10.1101/2024.01.08.574731).

Data set [1] is described as follows: folding enthalpy; higher = less favourable; fluorescence melt of hairpins on a sequencing array, two-state fit. To be noted: sodium 0.088 M. The procedure, abridged: (§1)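 On a sequenced MiSeq flow cell, library hairpins with annealed Cy3 and quencher oligos were imaged for Cy3 fluorescence in 2.5 °C steps up to 60 °C, in 50 mM Na-HEPES pH 8.0, 25 mM NaCl. Normalisation used pre-quench Cy3 and control constructs. Bootstrapped two-state fits gave melting temperature and folding enthalpy, combined by inverse variance across four replicates and with fitted temperatures raised by 9.35 °C to match UV melts.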

Data set [2] is described as follows: melting temperature; fluorescence melt of hairpins on a sequencing array, two-state fit, raised by 9.35 °C to match UV melts. To be noted: sodium 0.088 M. The procedure, abridged: as §1

For the sequence GTTGTCGAAAGACAAC ((((((....)))))), the folding enthalpy in data set [1] was -27.7 kcal/mol. In data set [2], the Tm was found to be 67.5 °C.
With GTTGTCGAAAGACATAAC ((((((....)))..))), in data set [1], the folding enthalpy is -13.3 kcal/mol. Moreover, the Tm in data set [2] is 32.6 °C.
As to GTTGTCGAAAGACTGAAC ((((((....)))..))), in data set [1], the folding enthalpy is -11.3 kcal/mol. In data set [2], the Tm worked out at 30.7 °C.
Turning to GTTGTCGGAAACAACAAC (((((.(....).))))), in data set [1], the folding enthalpy is -23.4 kcal/mol. Also, the Tm in data set [2] was 40.2 °C.
Take GTTGTCTCGAAAGAGAAC (((..(((....)))))): the folding enthalpy in data set [1] is -22.2 kcal/mol. In data set [2], the Tm is 46.1 °C.
The matching figures for GTTGTGACGAAAGTCAAC (((..(((....)))))): -21.6 kcal/mol and 49.7 °C.
As to GTTGTGTCGAAAGACAAC (((..(((....)))))), the folding enthalpy in data set [1] was -24.9 kcal/mol. Also, the Tm in data set [2] is 51.1 °C.
In the case of GTTGTTGGAAACAATAGC (.(.(((....))).).), in data set [1], the folding enthalpy is -11.9 kcal/mol. Besides, in data set [2], the Tm is 31.2 °C.
Turning to GTTGTTGGAAACAATGAC ((..(((....)))..)), the folding enthalpy in data set [1] is -13.9 kcal/mol. For the same sequence, in data set [2], the Tm was 38.5 °C.
Take GTTTAACGAAAGTTTAAC (((.(((....))).))): in data set [1], the folding enthalpy was -23.4 kcal/mol. In addition, the Tm in data set [2] came out at 36.2 °C.
Take GTTTAAGGAAACTTAAAC (((((((....))))))): the folding enthalpy in data set [1] was -40.6 kcal/mol. Moreover, the Tm in data set [2] was determined as 46.5 °C.
For GTTTACCGAAAGGTAAC (((.(((....)))))), in that order: -12.7 kcal/mol and 44.2 °C.
The matching figures for GTTTACGAAAGTAGAAC ((((((....))).))): -11.3 kcal/mol and 27.2 °C.
GTTTACGGAAACGCAAAC ((((.((....)).)))): the folding enthalpy in data set [1] is -27.7 kcal/mol. The Tm in data set [2] turned out to be 37.3 °C.
The matching figures for GTTTACGGAAACGTAAGC (.(((((....))))).): -22.4 kcal/mol and 41.5 °C.
Consider GTTTAGAAATAAAC (((((....))))), for which the folding enthalpy in data set [1] was -9.32 kcal/mol. For the same sequence, the Tm in data set [2] stood at 28.4 °C.
For GTTTCACGAAAGTGCAAC (((.(((....))).))), the folding enthalpy in data set [1] is -26.9 kcal/mol. Moreover, the Tm in data set [2] turned out to be 41.1 °C.
For GTTTCCGAAAGGAAAAAC ((((((....)))..))), in data set [1], the folding enthalpy is -15.1 kcal/mol. Also, the Tm in data set [2] was determined as 36.8 °C.
With GTTTCCGAAAGGAAGAAC ((((((....)))..))), the folding enthalpy in data set [1] was -11.1 kcal/mol. Also, in data set [2], the Tm stood at 30.9 °C.
GTTTCCGAAAGGAGAAAC ((((((....)))..))): in data set [1], the folding enthalpy is -16.8 kcal/mol. Further, in data set [2], the Tm was 32.5 °C.
For GTTTCCGAAAGGAGTAAC ((((((....)))..))), the folding enthalpy in data set [1] was -12.6 kcal/mol. Further, the Tm in data set [2] was determined as 28.8 °C.
As to GTTTCCGAAAGGATTAAC ((((((....)))..))), the folding enthalpy in data set [1] was -11.6 kcal/mol. For the same sequence, the Tm in data set [2] was found to be 28.6 °C.
As to GTTTCCGGAAACAGAAAC (((((.(....).))))), the folding enthalpy in data set [1] was -13.2 kcal/mol. For the same sequence, the Tm in data set [2] is 35.1 °C.
On to GTTTCCGGAAACGGAAGC (.(((((....))))).), for which the folding enthalpy in data set [1] is -16.7 kcal/mol. Besides, the Tm in data set [2] stood at 49.3 °C.
As for GTTTCGGGAAACCGAGAC ((.((((....)))).)), in data set [1], the folding enthalpy was -21.4 kcal/mol. For the same sequence, the Tm in data set [2] turned out to be 47.3 °C.
In the case of GTTTCGGGAAACTGAAAC (((((.(....).))))), the folding enthalpy in data set [1] was -27.5 kcal/mol. The Tm in data set [2] was determined as 46.9 °C.
As for GTTTCTGGAAACAGAAAC (((((((....))))))), the folding enthalpy in data set [1] is -43.3 kcal/mol. The Tm in data set [2] came to 55.1 °C.
Consider GTTTCTGGAAACAGAAGC (.(((((....))))).), for which the folding enthalpy in data set [1] was -26.3 kcal/mol. The Tm in data set [2] was found to be 39.5 °C.
The matching figures for GTTTCTGGAAACAGAGAC ((.((((....)))).)): -26.9 kcal/mol and 37.2 °C.
As to GTTTGACGAAAGTCCAAC (((.(((....))).))), the folding enthalpy in data set [1] is -20.6 kcal/mol. Moreover, in data set [2], the Tm worked out at 40.5 °C.
